Assay results reported in ChEMBL document CHEMBL1799966, “Synthesis and anticancer activity of oxindole derived imidazo[1,5-a]pyrazines” (Eur J Med Chem, 2011).
The source made the active and inactive calls. No cut-off for these calls is given here.

Columns and labels:
[1] = system: OVCAR-5; assay: Cytotoxicity against human OVCAR5 cells; format: functional
Summary of the method: (§1)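 NCI 60-cell panel second-stage testing by NCI standard procedures. Compound was dissolved in DMSO and tested at five 10-fold dilutions: 10^-4, 10^-5, 10^-6, 10^-7 and 10^-8 M.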

[2] = system: A549; assay: Induction of apoptosis in human A549 cells assessed as late apoptotic cells at 6.5 uM after 48 hrs using Annexin V-FITC and PI staining by flow cytometry (reference value: 85.7 %); format: functional
[3] = system: A549; assay: Induction of apoptosis in human A549 cells assessed as viable cells at 6.5 uM after 24 hrs using Annexin V-FITC and PI staining by flow cytometry (reference value: 11.1 %); format: functional; conditions: A549, 24 h, read-out: Activity
[4] = system: TK-10; assay: Cytotoxicity against human TK10 cells; format: functional
Summary of the method: (§2)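 NCI 60-cell-line panel protocol. Primary screen used a single 10^-5 M concentration with 48 h incubation, and percent growth was read against untreated cells by sulforhodamine B protein staining. The five-dose follow-up used a DMSO solution at five 10-fold dilutions from 10^-4 to 10^-8 M.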

[5] = system: SR; assay: Cytotoxicity against human SR cells; format: functional; summary of the method: as §2
[6] = system: A549; assay: Induction of cell cycle arrest in human A549 cells assessed as accumulation at G0/G1 phase at 6.5 uM after 24 hrs by propidium iodide staining-based FACS analysis (reference value: 56.26 %); format: functional
Summary of the method: (§3)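 A549 cells (1 × 10^6) in six-well plates received 6.5 µM (final) for 24 h or 48 h. Floating and adherent cells were fixed in 70% ethanol, washed in PBS, then stained for 20 min with 50 µg/mL propidium iodide in hypotonic citrate/Triton X-100 buffer with DNase-free RNase A. Cells were analysed by FACS.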

[7] = system: NCI-H322M; assay: Cytotoxicity against human NCI-H322M cells; format: functional; summary of the method: as §1
[8] = system: A549; assay: Growth inhibition of human A549 cells; format: functional, cell-based
Summary of the method: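 MTT reduction assay. Cells were seeded at 1 × 10^4 per well in DMEM with 10% FBS and pre-incubated 24 h at 37 °C under CO2. Compounds were diluted in medium and incubated 24 h. Medium was then removed, MTT (5 mg/mL stock) added for 4 h, formazan dissolved in DMSO, and absorbance read at 540 nm.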

[9] = system: BT-549; assay: Cytotoxicity against human BT549 cells; format: functional; summary of the method: as §1
[10] = system: A549; assay: Induction of cell cycle arrest in human A549 cells assessed as accumulation at sub G1 phase at 6.5 uM after 24 hrs by propidium iodide staining-based FACS analysis (reference value: 1.02 %); format: functional; summary of the method: as §3
[11] = system: U-251; assay: Cytotoxicity against human U251 cells; format: functional; summary of the method: as §2
[12] = system: MDA-MB-435; assay: Cytotoxicity against human MDA-MB-435 cells; format: functional; summary of the method: as §1
[13] = system: PC-3; assay: Cytotoxicity against human PC3 cells; format: functional; summary of the method: as §1
[14] = system: HEK293; assay: Cytotoxicity against human HEK293 cells after 48 hrs by MTT assay; format: cell-based; conditions: hek293, 48 h
Summary of the method: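 HEK-293 cells were seeded at 1 × 10^4 cells/well in DMEM with 10% FBS and held 24 h at 37 °C under CO2. Compound diluted in culture medium was added for 48 h. MTT (5 mg/mL stock) was then added for 4 h, formazan dissolved in DMSO, and absorbance read at 540 nm.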

[15] = system: SF-268; assay: Cytotoxicity against human SF268 cells; format: functional; summary of the method: as §1
[16] = system: T47D; assay: Cytotoxicity against human T47D cells; format: functional; summary of the method: as §2
[17] = system: HCT-116; assay: Cytotoxicity against human HCT116 cells; format: functional; summary of the method: as §1
[18] = system: KM12; assay: Cytotoxicity against human KM12 cells; format: functional; summary of the method: as §1
[19] = system: SK-MEL-5; assay: Cytotoxicity against human SK-MEL-5 cells; format: functional; summary of the method: as §2
[20] = system: A549; assay: Induction of cell cycle arrest in human A549 cells assessed as accumulation at sub G1 phase at 6.5 uM after 48 hrs by propidium iodide staining-based FACS analysis (reference value: 1.02 %); format: functional; summary of the method: as §3
[21] = system: SW-620; assay: Cytotoxicity against human SW620 cells; format: functional; summary of the method: as §2
[22] = system: SNB-75; assay: Anticancer activity against human SNB75 cells assessed as mean cell growth at 10^-5 M after 48 hrs by SRB assay; format: functional
Summary of the method: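 NCI-60 primary screen run to the US NCI protocol. Compound added at a single concentration of 10^-5 M and cultures incubated 48 h. The end point was sulforhodamine B (SRB) protein staining, reported as percent growth of treated cells relative to untreated control cells.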

[23] = system: MDA-MB-468; assay: Cytotoxicity against human MDA-MB-468 cells; format: functional; summary of the method: as §1
[24] = system: Malme-3M; assay: Cytotoxicity against human MALME-3M cells; format: functional; summary of the method: as §1
[25] = system: HOP-62; assay: Cytotoxicity against human HOP62 cells; format: functional; summary of the method: as §1
[26] = system: A549; assay: Cytotoxicity against human A549 cells; format: functional
[27] = system: SK-MEL-28; assay: Cytotoxicity against human SK-MEL-28 cells; format: functional; summary of the method: as §2
[28] = system: A549; assay: Induction of apoptosis in human A549 cells assessed as apoptotic cells at 6.5 uM after 24 hrs using Annexin V-FITC and PI staining by flow cytometry (reference value: 2.6 %); format: functional
[29] = system: A549; assay: Induction of apoptosis in human A549 cells assessed as nuclear fragmentation at 6.5 uM after 24 to 48 hrs by Hoechst 33342 staining; format: functional, cell-based
Summary of the method: (§4)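 A549 cells were grown 24 h on coverslips at 10,000 cells, then exposed to 6.5 µM for 24 h and 48 h, with 0.001% DMSO vehicle controls. Hoechst 33342 (0.5 µg/mL) with 4% paraformaldehyde was applied for 30 min at 37 °C. Random fields were examined by fluorescence microscopy, scoring relative fluorescence and nuclear fragmentation.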

[30] = system: A549; assay: Induction of cell cycle arrest in human A549 cells assessed as accumulation at G2/M phase at 6.5 uM after 48 hrs by propidium iodide staining-based FACS analysis (reference value: 20.92 %); format: functional; summary of the method: as §3
[31] = system: A549; assay: Induction of apoptosis in human A549 cells assessed as intraneucleosomal DNA fragmentation at 6.5 uM after 24 to 48 hrs by agarose gel electrophoresis technique; format: functional, cell-based
Summary of the method: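 After 24 h and 48 h at 6.5 µM, A549 cells were pelleted, washed in PBS and lysed. The supernatant was treated with SDS and RNase A for 2 h at 56 °C, then proteinase K. DNA was precipitated with ammonium acetate and ice-cold ethanol at −80 °C for 1 h, washed in 80% ethanol, dissolved in TE, and run on 2% agarose gel.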

[32] = system: UACC-62; assay: Cytotoxicity against human UACC62 cells; format: functional; summary of the method: as §2
[33] = system: A549; assay: Induction of apoptosis in human A549 cells assessed as apoptotic cells at 6.5 uM after 48 hrs using Annexin V-FITC and PI staining by flow cytometry (reference value: 2.6 %); format: functional
[34] = system: LOX IMVI; assay: Cytotoxicity against human LOXIMVI cells; format: functional; summary of the method: as §1
[35] = system: A549; assay: Induction of apoptosis in human A549 cells assessed as apoptotic bodies formation at 6.5 uM after 24 to 48 hrs by Hoechst 33342 staining; format: functional, cell-based; summary of the method: as §4
[36] = system: MDA-MB-231; assay: Cytotoxicity against human MDA-MB-231 cells; format: functional; summary of the method: as §1
[37] = system: UACC-257; assay: Cytotoxicity against human UACC257 cells; format: functional; summary of the method: as §2
[38] = system: SK-MEL-2; assay: Cytotoxicity against human SK-MEL-2 cells; format: functional; summary of the method: as §1
[39] = system: SNB-19; assay: Cytotoxicity against human SNB19 cells; format: functional; summary of the method: as §2
[40] = system: SK-OV-3; assay: Cytotoxicity against human SKOV3 cells; format: functional; summary of the method: as §2

## O=C1Nc2ccccc2/C1=C\c1nc(-c2ccccc2F)n2ccccc12
[1]
  GI50: 1.8 µM
[2]
  Activity: 3.4%
[3]
  viability at 6.5 µM: 31.2%
[4]
  GI50: 4.05 µM
[5]
  GI50: 11 µM
[6]
  Activity: 66.2%
[7]
  GI50: 4.16 µM
[8]
  IC50: 6.5 µM
[9]
  GI50: 3.36 µM
[10]
  Activity: 1.19%
[11]
  GI50: 2.57 µM
[12]
  GI50: 3.95 µM
[13]
  GI50: 6.81 µM
[14]
  Activity: Non-toxic
[15]
  GI50: 4.65 µM
[16]
  GI50: 2.36 µM
[17]
  GI50: 1.97 µM
[18]
  GI50: 3.49 µM
[19]
  GI50: 2.8 µM
[20]
  Activity: 6.56%
[21]
  GI50: 3.97 µM
[22]
  Activity: 18.49%
[23]
  GI50: 1.54 µM
[24]
  GI50: 3.07 µM
[25]
  GI50: 2.37 µM
[26]
  GI50: 3.46 µM
[27]
  GI50: 3.71 µM
[28]
  Activity: 61.5%
[29]
  Activity: Active
[30]
  Activity: 10.12%
[31]
  Activity: Active
[32]
  GI50: 6.32 µM
[33]
  Activity: 87.4%
[34]
  GI50: 4.15 µM
[35]
  Activity: Active
[36]
  GI50: 2.27 µM
[37]
  GI50: 5.2 µM
[38]
  GI50: 6.81 µM
[39]
  GI50: 4.7 µM
[40]
  GI50: 3.46 µM
